≈ marks a conversion by molar mass, not a printed value. Entries after “also recorded” stand apart in the source; their conditions may differ.
Tests used:
[1] = tested on: Escherichia coli (ATCC 25922); experiment: Antibacterial MIC, macrodilution method, E. coli; assay type: cell-based; settings: ATCC25922, read-out: MIC E. coli
Method in brief: (§1)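 CLSI M07-A9 tube macrodilution. Strains were grown overnight on nutrient agar at 37 °C, and colonies were suspended in Mueller-Hinton broth. Inoculum was 1 × 10^6 per mL (5 × 10^5 per mL in test). DMSO stock was 5120 μg/mL. Final concentrations were 256 to […] in 2 mL. Tubes were incubated at 37 °C for 16–20 h. Controls were inoculum with and without 1% DMSO, and broth alone.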

[2] = tested on: NCI-H460 non-small cell lung cancer cells; experiment: Antiproliferative assay; assay type: cell-based; settings: Homo sapiens, NCI-H460, 72 h, read-out: IC50 NCI-H460
Method in brief: (§2)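 Adherent lines were seeded at 500 (Capan-1), 1000 (LN-229, HCT-116) or 1500 (NCI-H460) cells/well and dosed after overnight incubation. Suspension lines were seeded at 2500 (HL-60, K-562, Z-138) or 5500 (DND-41) cells/well directly onto compound. Seven 5-fold concentrations ran from 100 to 0.006 μM for 72 h. Viability was read as MTS absorbance at 490 nm after 3 h, and IC50 was derived from OD values. Two independent experiments.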

[3] = tested on: LN-229 glioblastoma cells; experiment: Antiproliferative assay; assay type: cell-based; settings: Homo sapiens, LN-229, 72 h, read-out: IC50 LN-229
Method in brief: as §2

[4] = tested on: K-562 chronic myeloid leukemia cells; experiment: Antiproliferative assay; assay type: cell-based; settings: Homo sapiens, K562, 72 h, read-out: IC50 K-562
Method in brief: as §2

[5] = tested on: Capan-1 pancreatic adenocarcinoma cells; experiment: Antiproliferative assay; assay type: cell-based; settings: Homo sapiens, CAPAN-1, 72 h, read-out: IC50 Capan-1
Method in brief: as §2

[6] = tested on: HCT-116 colon carcinoma cells; experiment: Antiproliferative assay; assay type: cell-based; settings: Homo sapiens, HCT-116, 72 h, read-out: IC50 HCT-116
Method in brief: as §2

[7] = tested on: HL-60 acute myeloid leukemia cells; experiment: Antiproliferative assay; assay type: cell-based; settings: Homo sapiens, HL-60, 72 h, read-out: IC50 HL-60
Method in brief: as §2

[8] = tested on: Z-138 non-Hodgkin's lymphoma cells; experiment: Antiproliferative assay; assay type: cell-based, human; settings: read-out: IC50 Z-138; 72 h incubation, two independent experiments
Method in brief: as §2

[9] = tested on: Klebsiella pneumoniae (ATCC 27736); experiment: Antibacterial MIC, macrodilution method, K. pneumoniae; assay type: cell-based; settings: ATCC27736, read-out: MIC K. pneumoniae
Method in brief: as §1

[10] = tested on: Pseudomonas aeruginosa (ATCC 9027); experiment: Antibacterial MIC, macrodilution method, P. aeruginosa; assay type: cell-based; settings: ATCC9027, read-out: MIC P. aeruginosa
Method in brief: as §1

[11] = tested on: Staphylococcus aureus (ATCC 25923); experiment: Antibacterial MIC, macrodilution method, S. aureus; assay type: cell-based; settings: ATCC25923, read-out: MIC S. aureus
Method in brief: as §1

PBMC from healthy donors = experiment: Cytotoxicity test on normal peripheral blood mononuclear cells; assay type: cell-based, human; settings: PBMC of two healthy donors, 72 h, result in words
salmon sperm DNA = experiment: Fluorescent intercalator displacement; assay type: binding; settings: tested at 250, 100 and 40 μM; result in words
Method in brief: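 Competitive fluorescence-polarization displacement. Acridine orange (50 nM) and salmon sperm DNA (6 μg/mL) were mixed with test compound at 250, 100 or 40 μM in HEN buffer (10 mM HEPES pH 7.5, 1 mM EDTA, 100 mM NaCl). Mixtures stood 20 min in the dark. mP was normalized to the DMSO control, with mitoxantrone (10 μM) as positive control.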

[12] = tested on: eight human tumor cell lines; experiment: Antiproliferative assay, span over the panel of tumor cell lines; assay type: cell-based; settings: 72 h, read-out: IC50 range across tested tumor cell lines
Method in brief: as §2

[13] = tested on: Enterococcus faecalis (ATCC 29212); experiment: Antibacterial MIC, macrodilution method, E. faecalis; assay type: cell-based; settings: MHB, 37 °C

Row | Structure (SMILES) | MIC [1] [µg/mL] | IC50 [2] [µM] | IC50 [3] [µM] | IC50 [4] [µM] | IC50 [5] [µM] | IC50 [6] [µM] | IC50 [7] [µM] | IC50 [8] [µM] | MIC [9] [µg/mL] | MIC [10] [µg/mL] | MIC [11] [µg/mL] | Impact on viability of normal PBMC (MTS) (PBMC from healthy donors; 100 to 0.006 μM) | Dead and apoptotic PBMC (propidium iodide, caspase 3/7, IncuCyte) (PBMC from healthy donors) | DNA intercalation (acridine orange displacement, fluorescence polarization) (salmon sperm DNA) | IC50 [12] [µM] | MIC E. faecalis [13] [µg/mL]
1 | Fc1cc(-c2nc3ccc(Cl)cc3[nH]2)ccc1OCCN1CCOCC1 [Compound 24, 4-(2-(4-(6-Chloro-1H-benzo[d]imidazol-2-yl)-2-fluorophenoxy)ethyl)morpholine] | > 256 | > 100 | > 100 | > 100 | > 100 | > 100 | > 100 | ≥ 80.5 | > 256 | > 256 | > 256 |  |  |  |  | 
2 | CCN(CC)CCOc1ccc(-c2nc3ccc(Cl)cc3[nH]2)cc1F [Compound 23, 2-(4-(6-Chloro-1H-benzo[d]imidazol-2-yl)-2-fluorophenoxy)-N,N-diethylethan-1-amine] | 256 (≈ 707 µM) | 2.3 ± 0.8 | 5 ± 1.3 | 2 ± 0.7 | 2.2 ± 0.5 | 9.4 ± 1.2 | 4.4 ± 0.5 |  | > 256 | > 256 | 256 (≈ 707 µM) | Only at the highest tested concentration (100 μM), there was an impact on the viability of these normal cells | caused apoptosis in normal cells only at the highest applied concentration of 100 μM; also recorded: an increase in the number of dead and apoptotic cells was observed at 100 μM | scored best in the binding assay | 2 to 9.4 | 
3 | CCN(CC)CCOc1ccc(-c2nc3ccc(F)cc3[nH]2)cc1F [Compound 26, N,N-Diethyl-2-(2-fluoro-4-(6-fluoro-1H-benzo[d]imidazol-2-yl)phenoxy)ethan-1-amine] | > 256 | 35.9 ± 1.3 | 51.5 ± 0.1 | 19.1 ± 1.8 | 35.4 ± 2.7 | 49.5 ± 0.4 | 33.8 ± 3.3 |  | > 256 | > 256 | > 256 |  |  | scored best in the binding assay |  | 
4 | O=C(COc1ccc(-c2nc3ccc(Cl)cc3[nH]2)cc1)N1CCOCC1 [Compound 17, 2-(4-(6-Chloro-1H-benzo[d]imidazol-2-yl)phenoxy)-1-morpholinoethan-1-one] | > 256 | > 100 | > 100 | > 100 | 28.5 ± 4.4 | > 100 | > 100 |  | > 256 | > 256 | > 256 |  |  |  |  | 0.5 (≈ 1.34 µM)
5 | Clc1ccc2nc(-c3ccc(OCCN4CCOCC4)cc3)[nH]c2c1 [Compound 16, 4-(2-(4-(6-Chloro-1H-benzo[d]imidazol-2-yl)phenoxy)ethyl)morpholine] | 256 (≈ 715 µM) | > 100 | > 100 | 37.3 ± 3.9 | 45 ± 5.1 | > 100 | 51.6 ± 1.5 |  | > 256 | > 256 | 64 (≈ 179 µM) |  |  |  | 37.3 to 79.8 | 0.25 (≈ 0.699 µM)
6 | O=C(COc1ccc(-c2nc3ccc(Cl)cc3[nH]2)cc1F)N1CCOCC1 [Compound 25, 2-(4-(6-Chloro-1H-benzo[d]imidazol-2-yl)-2-fluorophenoxy)-1-morpholinoethan-1-one] | > 256 | > 100 | > 100 | > 100 | > 100 | > 100 | > 100 | ≥ 64.8 | > 256 | > 256 | > 256 |  |  |  |  | 

— article PMC12062833 (RSC Medicinal Chemistry, 2025)
